Usually inhibition stands for the share of the control response that was lost under treatment.

Data set [1] can be described thus: Cytotoxicity against mouse J774A.1 cells after 24 to 72 hrs by MTT assay. The format is cell-based, J774.A1. Conditions: read-out: MNCC. The method, boiled down:
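J774A.1 macrophages in DMEM with 10% heat-inactivated FBS at 37 °C, 5% CO2. Seeded at 1×10^5 cells/well, 24 h preincubation, then compounds at 1–100 µg/mL for 72 h (table footnote: viability at 24 h). MTT 2 h, formazan dissolved in DMSO, absorbance read at 570 nm. Highest non-cytotoxic concentration reported.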

Data set [2] can be described thus: Selectivity index, ratio of highest non-cytotoxic concentration for mouse J774A.1 cells to CC50 for bloodstream trypomastigote stage of Trypanosoma cruzi Y infected in monkey LLC-MK2 cells. The format is toxicity, cell-based. The following applies: read-out: Selectivity Index. In a few lines:
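Selectivity index is the highest non-cytotoxic concentration in J774A.1 macrophages divided by the 50% value against Y strain trypomastigotes measured after 24 h.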

Data set [3] deals with Trypanosoma cruzi. The data set can be described thus: Potency index, ratio of benznidazole CC50 to compound CC50 for Trypanosoma cruzi Dm28c epimastigotes. It counts as functional.
For data set [4], the system named is Trypanosoma cruzi. The experiment in a line: Potency index, ratio of benznidazole CC50 to compound CC50 for bloodstream trypomastigote stage of Trypanosoma cruzi Y infected in monkey LLC-MK2 cells. It counts as functional.
Data set [5] concerns Trypanosoma cruzi. The experiment in a line: Antitrypanosomal activity against bloodstream trypomastigote stage of Trypanosoma cruzi Y infected in monkey LLC-MK2 cells measured after 24 hrs by neubauer chamber method. It counts as functional. Conditions: LLC-MK2, in Primates. In a few lines:
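Y strain trypomastigotes taken from LLC-MK2 culture supernatant and held in RPMI-1640 with 10% FBS. Seeded at 4×10^5 cells/well and treated in triplicate for 24 h at 37 °C, 5% CO2. Motile parasites counted in a Neubauer chamber against untreated wells. IC50 by nonlinear regression from at least seven concentrations. Experiment repeated; SD < 10% of mean required.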

The test system of data set [6] is Trypanosoma cruzi. The experiment in a line: Antitrypanosomal activity against Trypanosoma cruzi Dm28c epimastigotes measured after 4 to 5 days by neubauer chamber method. The format is functional. The method, boiled down: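 Dm28c epimastigotes in LIT with 10% FBS, 1% hemin and gentamycin at 27 °C. Seeded at 10^6 cells/well and treated in triplicate for 4 days (table footnote: 5 days). Parasites counted in a Neubauer chamber against untreated wells as 100%. IC50 by nonlinear regression from at least five concentrations. Experiment repeated; only values with SD < 10% of mean kept.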

In data set [7] the test system is Trypanosoma cruzi. The experiment in a line: Induction of apoptosis in bloodstream trypomastigote stage of Trypanosoma cruzi Y infected in monkey LLC-MK2 cells assessed as late apoptotic cells at 2.2 uM measured after 24 hrs by Annexin-V-FITC/propidium iodide staining based flow cytometric method (reference value: 0.27%). It counts as functional.
For data set [8], the system named is Trypanosoma cruzi. The data set can be described thus: Induction of apoptosis in bloodstream trypomastigote stage of Trypanosoma cruzi Y infected in monkey LLC-MK2 cells assessed as late apoptotic cells at 4.4 uM measured after 24 hrs by Annexin-V-FITC/propidium iodide staining based flow cytometric method (reference value: 0.27%). The format is functional. For orientation: Flow cytometry measures light scatter and fluorescence of single cells or particles in a stream.

The test system of data set [9] is Trypanosoma cruzi. The data set can be described thus: Induction of apoptosis in bloodstream trypomastigote stage of Trypanosoma cruzi Y infected in monkey LLC-MK2 cells assessed as early apoptotic cells at 2.2 uM measured after 24 hrs by Annexin-V-FITC/propidium iodide staining based flow cytometric method (reference value: 0.31%). The format is functional.
Data set [10] has as its system Trypanosoma cruzi. The data set can be described thus: Induction of apoptosis in bloodstream trypomastigote stage of Trypanosoma cruzi Y infected in monkey LLC-MK2 cells assessed as necrotic cells at 4.4 uM measured after 24 hrs by Annexin-V-FITC/propidium iodide staining based flow cytometric method (reference value: 0.014%). It counts as functional.
Data set [11] relates to Trypanosoma cruzi. The experiment in a line: Induction of apoptosis in bloodstream trypomastigote stage of Trypanosoma cruzi Y infected in monkey LLC-MK2 cells assessed as necrotic cells at 2.2 uM measured after 24 hrs by Annexin-V-FITC/propidium iodide staining based flow cytometric method (reference value: 0.014%). It counts as functional.
The test system of data set [12] is Trypanosoma cruzi. The data set can be described thus: Induction of apoptosis in bloodstream trypomastigote stage of Trypanosoma cruzi Y infected in monkey LLC-MK2 cells assessed as early apoptotic cells at 4.4 uM measured after 24 hrs by Annexin-V-FITC/propidium iodide staining based flow cytometric method (reference value: 0.31%). The format is functional.
For data set [13], the system named is Trypanosoma cruzi. The data set can be described thus: Induction of apoptosis in bloodstream trypomastigote stage of Trypanosoma cruzi Y infected in monkey LLC-MK2 cells assessed as necrotic cells at 25 uM measured after 24 hrs by Annexin-V-FITC/propidium iodide staining based flow cytometric method (reference value: 0.014%). The format is functional.
For data set [14], the system named is Trypanosoma cruzi. The experiment in a line: Induction of apoptosis in bloodstream trypomastigote stage of Trypanosoma cruzi Y infected in monkey LLC-MK2 cells assessed as necrotic cells at 5 uM measured after 24 hrs by Annexin-V-FITC/propidium iodide staining based flow cytometric method (reference value: 0.014%). It counts as functional.
The target of data set [15] is Cruzipain (Trypanosoma cruzi) (UniProt P25779). The experiment in a line: Inhibition of Trypanosoma cruzi cruzain at 50 uM using Z-phe-Arg-aminomethylcoumarin as substrate pretreated for 10 mins measured for 5 mins by fluorometric method relative to control. The method, boiled down:
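Cruzain at 0.5 nM in 0.1 M sodium acetate pH 5.5 with 0.1 mM β-mercaptoethanol and 0.01% Triton X-100. Compound screened at 50 µM after a 10-min preincubation with enzyme, then 2.5 µM Z-FR-AMC added. AMC fluorescence (ex 340/em 440 nm) followed for 5 min. Activity taken from initial rates relative to a DMSO control. Two independent experiments, each in triplicate.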

Cruzipain (Trypanosoma cruzi), sequence (P25779 123-467 limits assumed): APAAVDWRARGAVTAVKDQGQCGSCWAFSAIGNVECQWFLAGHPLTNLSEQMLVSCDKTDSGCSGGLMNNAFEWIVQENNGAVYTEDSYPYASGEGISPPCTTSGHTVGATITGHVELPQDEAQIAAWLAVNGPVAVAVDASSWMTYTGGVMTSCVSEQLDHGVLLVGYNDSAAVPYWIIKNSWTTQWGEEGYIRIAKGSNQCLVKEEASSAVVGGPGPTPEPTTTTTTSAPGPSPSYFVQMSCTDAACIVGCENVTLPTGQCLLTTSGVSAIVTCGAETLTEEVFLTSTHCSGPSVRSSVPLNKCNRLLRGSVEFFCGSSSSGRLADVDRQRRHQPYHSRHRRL

For `C/C(=N\N=c1/scc(-c2ccc(Cl)c(Cl)c2)n1C)c1ccccn1`, the MNTC in [1] came to 11 µM. In data set [2], the selectivity ratio stood at 5. The Ratio in the data set on Trypanosoma cruzi [3] came out at 7; with Trypanosoma cruzi [4] it was 3. For the same compound, the CC50 was determined as 2.3 µM in the data set with Trypanosoma cruzi [5] and 6.9 µM in the data set with Trypanosoma cruzi [6].
Take `C/C(=N\N=c1/scc(-c2ccc(Cl)cc2Cl)n1C)c1ccccn1`: the MNTC in data set [1] was 14 µM. Also, in data set [2], the selectivity ratio came to 1. Besides, the CC50 was 13 µM with Trypanosoma cruzi [5] and 31.6 µM in the data set with Trypanosoma cruzi [6].
With `C/C(=N\N=c1/scc(-c2ccc(Cl)cc2)n1C)c1ccccn1`, the MNTC in data set [1] came to 20 µM. Moreover, in data set [2], the selectivity ratio is 4. For the same compound, the CC50 in the data set with Trypanosoma cruzi [5] amounted to 4.5 µM.
Consider `C/C(=N\N=c1/scc(-c2ccc([N+](=O)[O-])cc2)n1-c1ccccc1)c1ccccn1`, for which the MNTC in data set [1] was determined as 23 µM. Besides, the selectivity ratio in [2] is 7. In addition, the CC50 in the data set with Trypanosoma cruzi [5] worked out at 3.1 µM; in the data set on Trypanosoma cruzi [6] it was 87.4 µM.
For `C/C(=N\N=c1/scc(-c2ccc(Cl)c(Cl)c2)n1-c1ccccc1)c1ccccn1`, the MNTC in data set [1] was determined as 8 µM. In addition, the selectivity ratio in data set [2] was 4. The CC50 in the data set with Trypanosoma cruzi [5] turned out to be 1.9 µM; with Trypanosoma cruzi [6], 13.9 µM.
Consider `C/C(=N\N=c1/scc(-c2ccc(Br)cc2)n1-c1ccccc1)c1ccccn1`, for which the MNTC in data set [1] was 10 µM. In addition, the selectivity ratio in data set [2] amounted to 6. Also, the CC50 in the data set on Trypanosoma cruzi [5] is 1.8 µM; with Trypanosoma cruzi [6] it was 6.3 µM.
For `C/C(=N\N=c1/scc(-c2ccc([N+](=O)[O-])cc2)n1C)c1ccccn1`, the MNTC in [1] worked out at 36 µM. Besides, the selectivity ratio in data set [2] amounted to 5. For the same compound, the CC50 is 7 µM with Trypanosoma cruzi [5] and 13.7 µM in the data set with Trypanosoma cruzi [6].
On the same counts, the results for `C/C(=N\N=c1/sc(C)c(-c2ccccc2)n1-c1ccccc1)c1ccccn1` are 43 µM, 19, 2.3 µM and 15.5 µM.
As for `C/C(=N\N=c1/scc(-c2cccc([N+](=O)[O-])c2)n1C)c1ccccn1`, in [1], the MNTC was determined as 82 µM. In addition, the selectivity ratio in data set [2] is 34. The Ratio in the data set on Trypanosoma cruzi [4] worked out at 3. For the same compound, the CC50 in the data set with Trypanosoma cruzi [5] amounted to 2.4 µM; in the data set on Trypanosoma cruzi [6], 7.8 µM.
Turning to `C/C(=N\N=c1/scc(-c2ccc(Br)cc2)n1C)c1ccccn1`, the MNTC in [1] came out at 33 µM. The selectivity ratio in data set [2] came to 15. The Activity is given as 4% with Trypanosoma cruzi [7]; 4.7% in the data set on Trypanosoma cruzi [8]; 38% in the data set on Trypanosoma cruzi [9]; 3.15% in the data set with Trypanosoma cruzi [10]; 3% in the data set on Trypanosoma cruzi [11]; 35% in the data set on Trypanosoma cruzi [12]. In the data set with Trypanosoma cruzi [3], the Ratio is given as 15. Also, the CC50 came to 2.2 µM with Trypanosoma cruzi [5] and 3.2 µM in the data set on Trypanosoma cruzi [6].
Regarding `C/C(=N\N=c1/scc(-c2ccc(F)cc2)n1C)c1ccccn1`, the MNTC in [1] worked out at 12 µM. The selectivity ratio in data set [2] came out at 2. For the same compound, the values for the CC50 with Trypanosoma cruzi [5] and in the data set on Trypanosoma cruzi [6] were 5.6 µM and 8.5 µM, respectively.
On the same counts, the results for `C/C(=N\N=c1/scc(-c2ccc3ccccc3c2)n1C)c1ccccn1` are 30 µM, 10, 3 µM and 8.2 µM.
For `C/C(=N\N=c1/sc(C)c(-c2ccc(Br)cc2)n1C)c1ccccn1` the same measures were 68 µM, 20, 3.4 µM and 2.9 µM.
On the same counts, the results for `COc1ccc(-c2cs/c(=N\N=C(/C)c3ccccn3)n2C)cc1` are 20 µM, 4, 4.6 µM and 4.5 µM.
As to `O=C(Cn1ccnc1[N+](=O)[O-])NCc1ccccc1` [BENZNIDAZOLE], the MNTC in data set [1] was 44.7 µM. In addition, the selectivity ratio in data set [2] came out at 7.2. Moreover, the Activity in the data set on Trypanosoma cruzi [13] amounted to 56.4%; in the data set on Trypanosoma cruzi [14], 4.2%. Also, the CC50 with Trypanosoma cruzi [5] stood at 6.2 µM; with Trypanosoma cruzi [6], 48.8 µM.
For the compound `C/C(=N\N=c1/scc(-c2cccc([N+](=O)[O-])c2)n1-c1ccccc1)c1ccccn1`, in data set [1], the MNTC came to 10 µM. In [2], the selectivity ratio came out at 5. The figures for the CC50 in the data set with Trypanosoma cruzi [5] and in the data set with Trypanosoma cruzi [6] were 1.9 µM and 11 µM, respectively.
For `C/C(=N\N=c1/scc(-c2ccccc2)n1-c1ccccc1)c1ccccn1` the same measures were 51 µM, 8, 6.3 µM and 93.4 µM.
Consider `C/C(=N\N=c1/sc(C)c(-c2ccccc2)n1C)c1ccccn1`, for which the inhibition in [15] was found to be 73%. Further, the MNTC in data set [1] came out at 97 µM. For the same compound, the selectivity ratio in data set [2] stood at 36. Moreover, the CC50 in the data set with Trypanosoma cruzi [5] stood at 2.7 µM; in the data set with Trypanosoma cruzi [6], 6.2 µM.
`C/C(=N\N=c1/scc(-c2ccc3ccccc3c2)n1-c1ccccc1)c1ccccn1`: in data set [1], the MNTC amounted to 51 µM. The selectivity ratio in [2] turned out to be 8. In addition, the CC50 in the data set on Trypanosoma cruzi [5] came out at 6.1 µM; with Trypanosoma cruzi [6] it was 1.9 µM.
For `CNC(=S)N/N=C(\C)c1ccccn1`, in data set [1], the MNTC was 22 µM. For the same compound, the selectivity ratio in [2] was found to be 2.5. This compound had a CC50 in the data set on Trypanosoma cruzi [5] of 8.8 µM.
Take `C/C(=N\N=c1/scc(-c2ccc(Cl)cc2)n1-c1ccccc1)c1ccccn1`: in [1], the MNTC was 13 µM. Moreover, in data set [2], the selectivity ratio worked out at 7. Besides, the figures for the CC50 in the data set on Trypanosoma cruzi [5] and in the data set with Trypanosoma cruzi [6] were 2 µM and 9.1 µM, respectively.
Take `C/C(=N\N=c1/scc(-c2ccccc2)n1C)c1ccccn1`: the inhibition in data set [15] was 70%. The MNTC in data set [1] came to 4 µM. The selectivity ratio in data set [2] stood at 1. The CC50 in the data set on Trypanosoma cruzi [5] turned out to be 4 µM; in the data set with Trypanosoma cruzi [6], 56 µM.
As for `C/C(=N\N=c1/sc(C)c(-c2ccc(Br)cc2)n1-c1ccccc1)c1ccccn1`, the MNTC in data set [1] amounted to 30 µM. Further, the selectivity ratio in data set [2] was found to be 10. For the same compound, the CC50 with Trypanosoma cruzi [5] is 3.1 µM; in the data set with Trypanosoma cruzi [6], 17.1 µM.
For the compound `C/C(=N\N=c1/scc(-c2ccc(-c3ccccc3)cc2)n1-c1ccccc1)c1ccccn1`, the MNTC in [1] came to 7 µM. Further, the selectivity ratio in data set [2] was found to be 4. In addition, the CC50 turned out to be 2 µM in the data set with Trypanosoma cruzi [5] and 47.3 µM in the data set with Trypanosoma cruzi [6].
`C/C(=N\N=c1/scc(-c2ccc(F)cc2)n1-c1ccccc1)c1ccccn1`: in data set [15], the inhibition came to 58%. In addition, the MNTC in data set [1] is 35 µM. The selectivity ratio in data set [2] worked out at 9. The CC50 with Trypanosoma cruzi [5] was 3.9 µM; in the data set on Trypanosoma cruzi [6] it was 3.1 µM.
`C/C(=N\N=c1/scc(-c2ccc(-c3ccccc3)cc2)n1C)c1ccccn1`: in [1], the MNTC came to 6 µM. The selectivity ratio in data set [2] was 3. Besides, the CC50 was 2.2 µM in the data set on Trypanosoma cruzi [5] and 66.6 µM in the data set with Trypanosoma cruzi [6].

(Values after ChEMBL document CHEMBL4049394, “Desing and synthesis of potent anti-Trypanosoma cruzi agents new thiazoles derivatives which induce apoptotic parasite death” (Eur J Med Chem, 2017).)
